# According to ChEMBL document CHEMBL4689842, “EUbOPEN Chemogenomics Library wave 1” (2021):
# Several values for one entry are separate records, joined by “and”; a condition that tells them apart may be missing. Identical values can stand only once.
# System: Fibroblast
# Experiment: Multiplex assay against human fibroblast
# Format: toxicity, cell-based
# In short: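 Per cents of healthy-nucleus cells form the tubulin, mitochondrial-mass and membrane-permeability phenotype values. Live cells were stained at seeding with Hoechst33342, BioTracker Green Microtubule Cytoskeleton Dye, MitoTracker Red and Annexin V Alexa Fluor 680. After compound addition they were imaged on a CQ1 microscope at 37°C and 5% CO2, and CellPathfinder machine-learning gating split them into Hoechst high-intensity objects or normal cells, normal cells into healthy, pyknosed or fragmented nuclei, and pyknosed cells into mitotic or apoptotic.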
# [1] = 12 h, 10 µM, compound concentration 10 uM, replicate 1
# [2] = 12 h, 10 µM, compound concentration 10 uM, replicate 2
# [3] = 24 h, 10 µM, compound concentration 10 uM, replicate 1
# [4] = 24 h, 10 µM, compound concentration 10 uM, replicate 2
# [5] = 12 h, 1 µM, compound concentration 1 uM, replicate 1
# [6] = 12 h, 1 µM, compound concentration 1 uM, replicate 2
# [7] = 24 h, 1 µM, compound concentration 1 uM, replicate 1
# [8] = 24 h, 1 µM, compound concentration 1 uM, replicate 2
compound,measurement,setting,value
CCN(CC)S(=O)(=O)Nc1cccc(-c2ccc3c(NC(=O)C4CC4)n[nH]c3c2)c1,Population Apoptotic (%),[1],81%
same,Population Fragmented Nuclei (%),[1],23% and 19%
same,Population Healthy Nuclei (%),[1],64% and 56%
same,Population Hoechst High Intensity Objects (%),[1],13% and 11%
same,Population Membrane Permeable-Phenotype (%),[1],9% and 5%
same,Population Mitochondria Different-Phenotype (%),[1],2% and 6%
same,Population Mitotic Cells (%),[1],18%
same,Population Normal (%),[1],86% and 88%
same,Population Pyknosed Nuclei (%),[1],11% and 23%
same,Population Tubulin-Different-Phenotype (%),[1],5% and 7%
same,Total Cell Count,[1],220 and 309
same,Population Apoptotic (%),[2],66% and 40%
same,Population Fragmented Nuclei (%),[2],72% and 55%
same,Population Healthy Nuclei (%),[2],17% and 34%
same,Population Hoechst High Intensity Objects (%),[2],48% and 35%
same,Population Membrane Permeable-Phenotype (%),[2],20% and 11%
same,Population Mitotic Cells (%),[2],33% and 60%
same,Population Normal (%),[2],51% and 65%
same,Population Pyknosed Nuclei (%),[2],10% and 9%
same,Population Tubulin-Different-Phenotype (%),[2],20% and 11%
same,Total Cell Count,[2],56 and 80
same,Population Apoptotic (%),[3],77% and 62%
same,Population Fragmented Nuclei (%),[3],22% and 19%
same,Population Healthy Nuclei (%),[3],66% and 62%
same,Population Hoechst High Intensity Objects (%),[3],13% and 11%
same,Population Membrane Permeable-Phenotype (%),[3],6% and 4%
same,Population Mitochondria Different-Phenotype (%),[3],0% and 8%
same,Population Mitotic Cells (%),[3],22% and 38%
same,Population Normal (%),[3],86% and 88%
same,Population Pyknosed Nuclei (%),[3],10% and 18%
same,Population Tubulin-Different-Phenotype (%),[3],0% and 11%
same,Total Cell Count,[3],238 and 311
same,Population Fragmented Nuclei (%),[4],51% and 63%
same,Population Healthy Nuclei (%),[4],35% and 23%
same,Population Hoechst High Intensity Objects (%),[4],31% and 42%
same,Population Membrane Permeable-Phenotype (%),[4],10% and 28%
same,Population Normal (%),[4],68% and 57%
same,Population Pyknosed Nuclei (%),[4],12% and 13%
same,Total Cell Count,[4],79 and 52
COc1ccc(S(=O)(=O)N(CCO)c2ccccc2CN(C)C/C=C/c2ccc(Cl)cc2)cc1.O=P(O)(O)O,Population Fragmented Nuclei (%),[5],35%
same,Population Healthy Nuclei (%),[5],51%
same,Population Hoechst High Intensity Objects (%),[5],16%
same,Population Membrane Permeable-Phenotype (%),[5],12%
same,Population Mitochondria Different-Phenotype (%),[5],29%
same,Population Mitotic Cells (%),[5],19%
same,Population Normal (%),[5],83%
same,Population Pyknosed Nuclei (%),[5],13%
same,Population Tubulin-Different-Phenotype (%),[5],86%
same,Total Cell Count,[5],278
same,Population Apoptotic (%),[6],80%
same,Population Fragmented Nuclei (%),[6],56%
same,Population Healthy Nuclei (%),[6],33%
same,Population Hoechst High Intensity Objects (%),[6],33%
same,Population Membrane Permeable-Phenotype (%),[6],11%
same,Population Mitochondria Different-Phenotype (%),[6],88%
same,Population Mitotic Cells (%),[6],20%
same,Population Normal (%),[6],66%
same,Population Pyknosed Nuclei (%),[6],9%
same,Population Tubulin-Different-Phenotype (%),[6],94%
same,Total Cell Count,[6],77
same,Population Apoptotic (%),[1],75%
same,Population Fragmented Nuclei (%),[1],32%
same,Population Healthy Nuclei (%),[1],55%
same,Population Hoechst High Intensity Objects (%),[1],10%
same,Population Membrane Permeable-Phenotype (%),[1],14%
same,Population Mitochondria Different-Phenotype (%),[1],5%
same,Population Mitotic Cells (%),[1],25%
same,Population Normal (%),[1],89%
same,Population Pyknosed Nuclei (%),[1],12%
same,Population Tubulin-Different-Phenotype (%),[1],19%
same,Total Cell Count,[1],179
same,Population Apoptotic (%),[2],50%
same,Population Fragmented Nuclei (%),[2],61%
same,Population Healthy Nuclei (%),[2],34%
same,Population Hoechst High Intensity Objects (%),[2],44%
same,Population Membrane Permeable-Phenotype (%),[2],22%
same,Population Mitochondria Different-Phenotype (%),[2],22%
same,Population Mitotic Cells (%),[2],50%
same,Population Normal (%),[2],55%
same,Population Pyknosed Nuclei (%),[2],3%
same,Population Tubulin-Different-Phenotype (%),[2],55%
same,Total Cell Count,[2],94
same,Population Apoptotic (%),[7],80%
same,Population Fragmented Nuclei (%),[7],34%
same,Population Healthy Nuclei (%),[7],55%
same,Population Hoechst High Intensity Objects (%),[7],23%
same,Population Membrane Permeable-Phenotype (%),[7],5%
same,Population Mitochondria Different-Phenotype (%),[7],79%
same,Population Mitotic Cells (%),[7],20%
same,Population Normal (%),[7],76%
same,Population Pyknosed Nuclei (%),[7],9%
same,Population Tubulin-Different-Phenotype (%),[7],90%
same,Total Cell Count,[7],264
same,Population Apoptotic (%),[8],100%
same,Population Fragmented Nuclei (%),[8],48%
same,Population Healthy Nuclei (%),[8],38%
same,Population Hoechst High Intensity Objects (%),[8],37%
same,Population Membrane Permeable-Phenotype (%),[8],0%
same,Population Mitochondria Different-Phenotype (%),[8],100%
same,Population Mitotic Cells (%),[8],0%
same,Population Normal (%),[8],62%
same,Population Pyknosed Nuclei (%),[8],12%
same,Population Tubulin-Different-Phenotype (%),[8],88%
same,Total Cell Count,[8],75
same,Population Apoptotic (%),[3],69%
same,Population Fragmented Nuclei (%),[3],33%
same,Population Healthy Nuclei (%),[3],52%
same,Population Hoechst High Intensity Objects (%),[3],14%
same,Population Membrane Permeable-Phenotype (%),[3],8%
same,Population Mitochondria Different-Phenotype (%),[3],3%
same,Population Mitotic Cells (%),[3],30%
same,Population Normal (%),[3],85%
same,Population Pyknosed Nuclei (%),[3],14%
same,Population Tubulin-Different-Phenotype (%),[3],14%
same,Total Cell Count,[3],186
same,Population Apoptotic (%),[4],75%
same,Population Fragmented Nuclei (%),[4],71%
same,Population Healthy Nuclei (%),[4],20%
same,Population Hoechst High Intensity Objects (%),[4],44%
same,Population Membrane Permeable-Phenotype (%),[4],18%
same,Population Mitochondria Different-Phenotype (%),[4],18%
same,Population Mitotic Cells (%),[4],25%
same,Population Normal (%),[4],55%
same,Population Pyknosed Nuclei (%),[4],7%
same,Population Tubulin-Different-Phenotype (%),[4],36%
same,Total Cell Count,[4],95
